This is a sample that favours compounds with a hit; in the whole collection about 4.8% have one here.
pPAFAH inh = pPAFAH (human) enzyme inhibition; Q13093; recombinant pPAFAH, FP-rhodamine probe fluorescence polarization; inhibition, % at 3.39 µM; actives 1.5% (n = 330,000);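 active = inhibition above the mean inhibition across the screen plus 3 SD, cut at about 25% in these data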;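 also: inhibitors block binding of the rhodamine activity-based probe so polarization drops; 0% = enzyme with DMSO and 100% = wells lacking pPAFAH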
Target sequence (Q13093 whole entry, looked up): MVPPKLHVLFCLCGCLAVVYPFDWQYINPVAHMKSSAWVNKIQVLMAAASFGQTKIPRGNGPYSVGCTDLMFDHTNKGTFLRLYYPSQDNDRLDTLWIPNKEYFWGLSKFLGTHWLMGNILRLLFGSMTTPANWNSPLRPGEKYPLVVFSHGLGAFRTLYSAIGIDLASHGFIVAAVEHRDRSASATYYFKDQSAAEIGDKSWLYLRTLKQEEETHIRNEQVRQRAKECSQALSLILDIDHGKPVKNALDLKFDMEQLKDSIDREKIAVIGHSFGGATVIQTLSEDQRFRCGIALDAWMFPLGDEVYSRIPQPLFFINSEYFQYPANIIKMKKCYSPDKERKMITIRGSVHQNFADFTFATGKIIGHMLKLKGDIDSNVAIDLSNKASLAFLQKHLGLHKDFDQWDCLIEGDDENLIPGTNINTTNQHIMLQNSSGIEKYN
UCH37 DUB inh = inhibitors of human deubiquitinating enzyme UCH37. actives 0.33% (n = 330,000). inhibition, % (concentration not given with the values). Q9Y5K5. purified proteasome/UCH37, Ub-AMC cleavage fluorescence;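 active = mean inhibition over replicate wells above about 20%, limit read from the data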;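 also: 0% = compound-free wells with enzyme and 100% = wells lacking proteasome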
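Reagent: Ub-AMC substrate; assay system: Proteasome-associated human UCH37 deubiquitinase; controls: no-proteasome and no-compound wells; read-out: % inhibition of Ub-AMC cleavage fluorescence; timing: 30 min preincubation with enzyme, 25 min cleavage at room temperature; signal: AMC fluorescence from Ub-AMC cleavage, excitation 355 nm, emission 460 nm; buffer or medium: Tris-HCl pH 7.4 plus ovalbumin, ATP-MgCl2, DTT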
GRIN3A LBD mod = NR3A (human) ligand-binding domain modulation; NR3A LBD differential scanning fluorimetry, Tm shift; 0% = protein alone, 100% = glycine-bound protein; Tm shift relative to glycine control, % at 25 µM; actives 2.5% (n = 340,000); AID 1259313;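 active = melting temperature shift of at least 10% of the positive control shift, at one fixed dose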
PAFAH1B3 inh = inhibitors of human PAFAH1B3; AID 492972; Q15102; recombinant PAFAH1B3, FP-rhodamine probe, fluorescence polarization; inhibition, % at 3.39 µM; actives 0.28% (n = 340,000);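 active = inhibition above the screen-wide average of all tested compounds plus 3 SD, cut at about 25% in these data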;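 also: 0% = enzyme with DMSO only and 100% = wells lacking PAFAH1B3 protein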
PAFAH2 FP inh = PAFAH2 (human) inhibition; Q99487; recombinant PAFAH2, FP-rhodamine activity probe, fluorescence polarization; inhibition, % at 3.39 µM; actives 0.99% (n = 340,000); AID 492956;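 active = inhibition above the mean over all tested compounds plus 3 SD, cut at about 30% in these data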;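 also: inhibitors block probe labeling of enzyme so polarization drops; 0% = enzyme with DMSO and 100% = wells lacking PAFAH2 protein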
PAFAH1B2 inh = PAFAH1B2 (human) inhibition; P68402; recombinant PAFAH1B2, FP-rhodamine activity probe, fluorescence polarization; inhibition, % at 3.39 µM; actives 1.2% (n = 340,000); AID 492953;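 active = inhibition above the mean of all tested compounds plus 3 SD, cut at about 24% in these data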;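 also: 0% = enzyme with DMSO and 100% = wells lacking PAFAH1B2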
Target sequence (P68402 whole entry, looked up): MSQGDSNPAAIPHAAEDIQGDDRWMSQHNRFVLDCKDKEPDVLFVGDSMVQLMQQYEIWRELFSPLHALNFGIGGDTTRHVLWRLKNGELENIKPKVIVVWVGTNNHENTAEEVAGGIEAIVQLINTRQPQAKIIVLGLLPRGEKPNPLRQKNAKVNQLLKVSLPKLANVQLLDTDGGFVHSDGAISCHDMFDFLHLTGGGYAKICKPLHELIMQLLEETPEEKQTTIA
Starred values were filed as active, the others as inactive.

Results for CCOc1cc(S(=O)(=O)NCCN2CCOCC2)c(C)cc1C ?
pPAFAH inh: 2; UCH37 DUB inh: 7; GRIN3A LBD mod: 11*; PAFAH1B3 inh: 10; PAFAH2 FP inh: -4; PAFAH1B2 inh: 3

Results for COc1ccc(C(=O)NN=Cc2c[nH]c3ccccc23)cc1 ?
UCH37 DUB inh: 4

How did Cc1ccc(NC(=O)Cn2nnc(C(=O)NCc3ccc(Cl)cc3)c2N)cc1F do in these assays?
pPAFAH inh: 1; UCH37 DUB inh: -1; GRIN3A LBD mod: 13*; PAFAH1B3 inh: 2; PAFAH2 FP inh: -12; PAFAH1B2 inh: -2

How did COc1cccc(C=NNC(=O)c2cnccn2)c1 do in these assays?
UCH37 DUB inh: 8

How did O=C(O)c1cc(NS(=O)(=O)c2ccc(F)cc2)cc(NS(=O)(=O)c2ccc(F)cc2)c1 do in these assays?
pPAFAH inh: 15; UCH37 DUB inh: 3; GRIN3A LBD mod: -1; PAFAH1B3 inh: 5; PAFAH2 FP inh: 32*; PAFAH1B2 inh: 42*

Results for Cc1ccc(NS(=O)(=O)c2ccc(CCC(=O)NCCO)cc2)cc1 ?
pPAFAH inh: 25*; UCH37 DUB inh: 1; GRIN3A LBD mod: -1; PAFAH1B3 inh: 1; PAFAH2 FP inh: 4; PAFAH1B2 inh: 1

Results for COc1cccc(C(=O)NCC(=O)NN=C(C)Cc2ccccc2)c1 ?
UCH37 DUB inh: 2

Results for C=CCNC(=O)c1onc(CSc2cccc(C)c2)c1C(=O)O ?
pPAFAH inh: 0; GRIN3A LBD mod: 13*; PAFAH1B3 inh: 9; PAFAH2 FP inh: 4; PAFAH1B2 inh: 13

Results for CCN(CC)S(=O)(=O)c1cccc(C(=O)NN=Cc2c(C)nn(-c3ccccc3)c2Cl)c1 ?
UCH37 DUB inh: 3

Results for COc1cccc(CN(CCC(C)C)S(=O)(=O)c2cc(Br)ccc2Br)c1 ?
GRIN3A LBD mod: 15*; PAFAH1B3 inh: 4; PAFAH2 FP inh: -33; PAFAH1B2 inh: 5

How did CCn1ncc(C=NNC(=O)COc2ccccc2)c1C do in these assays?
UCH37 DUB inh: 0

Results for O=C(Nc1ccc2ncccc2c1)Nc1ccc2ncccc2c1 ?
pPAFAH inh: -4; GRIN3A LBD mod: 33*; PAFAH1B3 inh: 8; PAFAH2 FP inh: -4; PAFAH1B2 inh: -4

Results for O=C(Nc1ccc(Nc2ccccc2)cc1)c1c(Cl)cccc1Cl ?
pPAFAH inh: 9; UCH37 DUB inh: 3; GRIN3A LBD mod: -1; PAFAH1B3 inh: -1; PAFAH2 FP inh: 6; PAFAH1B2 inh: 9

How did Cc1cccc(CS(=O)(=O)Cc2ccc(C(=O)NCCCN3CCCC3)o2)c1 do in these assays?
pPAFAH inh: 33*; UCH37 DUB inh: 2; GRIN3A LBD mod: 0; PAFAH1B3 inh: 6; PAFAH2 FP inh: -2; PAFAH1B2 inh: -6

Results for COc1ccc(S(=O)(=O)N2CCOCC2)cc1NC(=O)COc1ccc(C)cc1 ?
pPAFAH inh: 9; UCH37 DUB inh: 1; GRIN3A LBD mod: 18*; PAFAH1B3 inh: 10; PAFAH2 FP inh: -1; PAFAH1B2 inh: 1

What do the screens show for `CCOC(=O)c1cc(NC(=O)/C=C\C(=O)O)ccc1Cl`?
pPAFAH inh: 6; UCH37 DUB inh: 1; GRIN3A LBD mod: -1; PAFAH1B3 inh: 8; PAFAH2 FP inh: 2; PAFAH1B2 inh: 4

What do the screens show for `CCCCNS(=O)(=O)c1ccc(NC(=O)C(Sc2ccccc2)c2ccccc2)cc1` (stereo not given)?
pPAFAH inh: -45; UCH37 DUB inh: 3; GRIN3A LBD mod: 21*; PAFAH1B3 inh: -58; PAFAH2 FP inh: -74; PAFAH1B2 inh: -37

How did Cn1c(=O)[nH]c(=O)c2c1nc(NCCc1ccccc1)n2CC(O)COc1ccccc1 (stereo not given) do in these assays?
pPAFAH inh: 4; UCH37 DUB inh: -1; GRIN3A LBD mod: 0; PAFAH1B3 inh: 0; PAFAH2 FP inh: -10; PAFAH1B2 inh: -1

What do the screens show for `O=C(OCC(=O)N1CCN(C(=O)c2ccco2)CC1)c1cc(-c2ccc(Cl)c(Cl)c2Cl)nc2ccccc12`?
pPAFAH inh: -1; UCH37 DUB inh: -42; GRIN3A LBD mod: -2; PAFAH1B3 inh: -4; PAFAH2 FP inh: -12; PAFAH1B2 inh: 2

Results for COc1cccc(Oc2nc(-c3ccccc3O)nc3ccccc23)c1 ?
pPAFAH inh: 0; UCH37 DUB inh: 6; GRIN3A LBD mod: 1; PAFAH1B3 inh: 8; PAFAH2 FP inh: -5; PAFAH1B2 inh: 0

How did O=S(=O)(c1ccc(Cl)cc1)N1CCC(c2nc3ccccc3[nH]2)CC1 do in these assays?
pPAFAH inh: 3; UCH37 DUB inh: 3; GRIN3A LBD mod: 1; PAFAH1B3 inh: 4; PAFAH2 FP inh: 11; PAFAH1B2 inh: 27*

What do the screens show for `CCCC(=O)N1N=C(c2ccccc2)CC1c1cn(C)c2ccccc12` (stereo not given)?
pPAFAH inh: 5; UCH37 DUB inh: 3; GRIN3A LBD mod: 15*; PAFAH1B3 inh: 1; PAFAH2 FP inh: 4; PAFAH1B2 inh: 1

Results for COc1ccc(OC)c(C(O)=CC(=O)C(=O)Nc2cc(C)cc(C)c2)c1 ?
UCH37 DUB inh: 0

How did CC(C)CCOc1ccc(C=NN2C(=O)CSC2=S)cc1 do in these assays?
UCH37 DUB inh: 2

Results for CCOc1ccc2nc(NC(=S)NCc3ccccc3)sc2c1 ?
pPAFAH inh: 3; UCH37 DUB inh: 2; GRIN3A LBD mod: 19*; PAFAH1B3 inh: 3; PAFAH2 FP inh: 2; PAFAH1B2 inh: 0

How did O=C(O)c1cccc(CSc2nnc(COc3ccccc3)o2)c1 do in these assays?
pPAFAH inh: 3; UCH37 DUB inh: -1; GRIN3A LBD mod: 11*; PAFAH1B3 inh: 0; PAFAH2 FP inh: -3; PAFAH1B2 inh: 11

How did Cc1cc(C)n2nc(C(=O)NN=Cc3ccc(Cl)cc3)nc2n1 do in these assays?
UCH37 DUB inh: 2

How did O=C(NN=Cc1ccc(C(F)(F)F)cc1)c1ccc(O)cc1 do in these assays?
UCH37 DUB inh: 5

How did Fc1ccc(CNc2nc(-c3ccccc3)nc3ccccc23)cc1 do in these assays?
UCH37 DUB inh: 0; GRIN3A LBD mod: 21*; PAFAH1B3 inh: -3; PAFAH2 FP inh: -18; PAFAH1B2 inh: -1

High-throughput results: PubChem, several laboratories
